# Results as given in ChEMBL document CHEMBL5032502, “Syntheses, Biological Evaluations, and Mechanistic Studies of Benzo[c][1,2,5]oxadiazole Derivatives as Potent PD-L1 Inhibitors with In Vivo Antitumor Activity” (J Med Chem, 2021).
# Active and inactive are the calls of the source. The rule behind the calls is not given here.
# Legend:
# [1] = Cmax in Sprague-Dawley rat at 9 mg/kg, iv measured upto 24 hrs by LC-MS analysis; type: ADME, organism-based; set-up: route intravenous, dose 9 mg/kg, time <=24; conditions: in vivo
# Outline: (§1)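 Male animals fasted 12 h before dosing. Plasma levels measured by LC-MS, with the prodrug quantified as the parent acid. Mean ± SEM, n = 3.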
# [2] = AUC (0 to t) in Sprague-Dawley rat at 9 mg/kg, iv measured upto 24 hrs by LC-MS analysis; type: ADME, organism-based; set-up: route intravenous, dose 9 mg/kg, time <=24; conditions: in vivo; outline: as §1
# [3] = Clearance in Sprague-Dawley rat at 9 mg/kg, iv measured upto 24 hrs by LC-MS analysis; type: ADME, organism-based; conditions: in vivo; outline: as §1
# [4] = Half life in Sprague-Dawley rat at 45 mg/kg, po measured upto 24 hrs by LC-MS analysis; type: ADME, organism-based; conditions: in vivo; outline: as §1
# [5] = Tmax in Sprague-Dawley rat at 45 mg/kg, po measured upto 24 hrs by LC-MS analysis; type: ADME, organism-based; conditions: in vivo
# Outline: (§2)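 Male Sprague-Dawley rats or C57BL/6 mice fasted 12 h before dosing, given oral (po) or intravenous (iv) doses. Plasma levels measured by LC-MS. Parameters reported as mean ± SEM, n = 3.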
# [6] = Cmax in Sprague-Dawley rat at 45 mg/kg, po measured upto 24 hrs by LC-MS analysis; type: ADME, organism-based; set-up: route oral, dose 45 mg/kg, time <=24; conditions: in vivo; outline: as §1
# [7] = Acute toxicity in C57BL/6 mouse assessed as mortality at 2000 mg/kg, po observed for 30 days; type: organism-based; conditions: in vivo, 720 h, time 30 day
# Outline: (§3)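 Healthy C57BL/6 mice got a single oral 2000 mg/kg dose. Mortality and body weight were then recorded over a 30-day observation period.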
# [8] = Acute toxicity in C57BL/6 mouse assessed as body weight loss at 2000 mg/kg, po observed for 30 days; type: organism-based; conditions: in vivo, 720 h, time 30 day; outline: as §3
# [9] = Toxicity in C57BL/6 mouse assessed as effect on AST level at 2000 mg/kg, po observed for 30 days; type: organism-based; conditions: in vivo, 720 h, time 30 day
# [10] = Toxicity in C57BL/6 mouse assessed as effect on ALT level at 2000 mg/kg, po observed for 30 days; type: organism-based; conditions: in vivo, 720 h, time 30 day
# B16-F10 [11] = experiment: Antitumor activity against mouse B16-F10 cells implanted in C57BL/6 mouse assessed as tumor growth inhibition at 45 mg/kg, po measured after 18 days; type: functional; conditions: 432 h, time 18 day, read-out: TGI
# Outline: (§4)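 Female C57BL/6J mice, 8 weeks old, injected dorsally with 1 × 10⁶ B16-F10 cells in PBS. Daily oral gavage started the same day (day 1), in 0.5% CMC-Na vehicle. Tumour size and body weight recorded daily, volume = 0.5 × L × W². Sacrifice on day 18, tumours excised and weighed. TGI = (1 − Vt/Vv) × 100.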
# B16-F10 [12] = experiment: Antitumor activity against mouse B16-F10 cells implanted in C57BL/6 mouse assessed as tumor weight at 45 mg/kg, po measured after 18 days (reference value: 1.76 gm); type: functional; conditions: time 18 day; outline: as §4
# MC-38 [13] = experiment: Antitumor activity against mouse MC38 cells implanted in C57BL/6 mouse assessed as tumor growth inhibition at 50 mg/kg, po measured after 14 days; type: functional; conditions: MC-38, po, 336 h, time 14 day, read-out: TGI
# MC-38 [14] = experiment: Antitumor activity against mouse MC38 cells implanted in C57BL/6 mouse assessed as tumor growth inhibition at 150 mg/kg, po measured after 18 days; type: functional; conditions: MC-38, po, 432 h, time 18 day, read-out: TGI
# Outline: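 Female C57BL/6J mice, 8 weeks old, injected dorsally with 1 × 10⁶ MC38 cells in PBS. At 50 mm³, randomized to CMC-Na vehicle, 50, 150 or 300 mg/kg by daily oral gavage. Tumours measured every two days, volume = 0.5 × L × W². Sacrifice after 18 days of treatment. TGI = (1 − Vt/Vv) × 100. n = 8−10.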
# MC-38 [15] = experiment: Antitumor activity against PD-L1 humanized mouse MC38 cells implanted in PD-L1 humanized C57BL/6 mouse assessed as tumor growth inhibition at 50 mg/kg, po measured after 30 days; type: functional; conditions: MC-38, po, 720 h, time 30 day, read-out: TGI
# Outline: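 PD-L1-humanized C57BL/6 mice given 1 × 10⁶ MC38-hPD-L1(Tg)-mPDL1(KO) cells in the right flank. Once tumours reached 50 mm³, randomized into three groups: CMC-Na vehicle, 25 or 50 mg/kg by daily oral gavage for 30 days. TGI from mean tumour volume of treated versus vehicle groups. n = 6.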
# MC-38 [16] = experiment: Antitumor activity against PD-L1 humanized mouse MC38 cells implanted in PD-L1 humanized C57BL/6 mouse assessed as tumor growth inhibition at 5 mg/kg, po measured after 27 days; type: functional; conditions: MC-38, po, 648 h, time 27 day, read-out: TGI
# Outline: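 Female PD-L1-humanized C57BL/6 mice, 6 weeks old, injected in the right flank with 1 × 10⁶ MC38-hPD-L1(Tg)-mPDL1(KO) cells in PBS. At 50 mm³ tumours, animals randomized to 0.5% CMC-Na vehicle or drug by daily oral gavage. Tumours measured twice weekly, volume = 0.5 × L × W². Sacrifice on day 27. TGI = (1 − Vt/Vv) × 100. n = 8.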
# MC-38 [17] = experiment: Antitumor activity against mouse MC38 cells xenografted in C57BL/6 mouse assessed as increase in ratio of CD8 positive T cells to CD4 positive T cells at 25 mg/kg, po by flow cytometry analysis; type: functional, organism-based
# Outline: (§5)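 Tumours taken from PD-L1-humanized mice carrying MC38-hPD-L1 tumours and dosed orally at 5 or 25 mg/kg daily. Tissue digested to single cells, red cells lysed with ACK buffer, Fc blocked. Surface stain 60 min for CD45, CD3, CD4, CD8, CD335, CD11b, Ly6G, Ly6C and F4/80, with a viability dye. Intracellular FOXP3 stain after permeabilization. Mean ± SEM, n = 7−8, one-way ANOVA.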
# MC-38 [18] = experiment: Antitumor activity against mouse MC38 cells xenografted in C57BL/6 mouse assessed as reduction in mMDSC cells at 25 mg/kg, po by flow cytometry analysis; type: functional, organism-based; outline: as §5
# [19] = Half life in C57BL/6 mouse at 2 mg/kg, iv measured upto 24 hrs by LC-MS analysis; type: ADME, organism-based; conditions: in vivo; outline: as §1
# [20] = Tmax in C57BL/6 mouse at 2 mg/kg, iv measured upto 24 hrs by LC-MS analysis; type: ADME, organism-based; conditions: in vivo; outline: as §2
# [21] = Cmax in C57BL/6 mouse at 2 mg/kg, iv measured upto 24 hrs by LC-MS analysis; type: ADME, organism-based; set-up: route intravenous, dose 2 mg/kg, time <=24; conditions: in vivo; outline: as §1
# [22] = AUC (0 to t) in C57BL/6 mouse at 2 mg/kg, iv measured upto 24 hrs by LC-MS analysis; type: ADME, organism-based; set-up: route intravenous, dose 2 mg/kg, time <=24; conditions: in vivo; outline: as §1
# [23] = Half life in C57BL/6 mouse at 10 mg/kg, po measured upto 24 hrs by LC-MS analysis; type: ADME, organism-based; conditions: in vivo; outline: as §1
# [24] = Cmax in C57BL/6 mouse at 10 mg/kg, po measured upto 24 hrs by LC-MS analysis; type: ADME, organism-based; set-up: route oral, dose 10 mg/kg, time <=24; conditions: in vivo; outline: as §1
# [25] = AUC (0 to t) in C57BL/6 mouse at 10 mg/kg, po measured upto 24 hrs by LC-MS analysis; type: ADME, organism-based; set-up: route oral, dose 10 mg/kg, time <=24; conditions: in vivo; outline: as §1
# [26] = Toxicity in C57BL/6 mouse assessed as body weight loss at 2000 mg/kg, po observed for 30 days; conditions: in vivo, 720 h
smiles,measurement,setting,value
CCOC(=O)[C@@H](CO)NCc1cc(Cl)c(OCc2cccc(-c3ccccc3)c2Br)cc1OCc1ccc2nonc2c1.Cl,Cmax,[1],13000 ng/mL
same,AUC(0-t) at 24 h,[2],6280 ng·h/mL
same,clearance,[3],23.8 mL/min/kg
same,half-life,[4],3.43 h
same,Tmax,[5],4 h
same,Cmax,[6],488 ng/mL
same,Activity,[7],Non-Toxic
same,Activity,[8],Non-Toxic
same,Activity,[9],Non-Toxic
same,Activity,[10],Non-Toxic
same,inhibition in vivo at 45 mg/kg,B16-F10 [11],70.7%
same,Activity,B16-F10 [12],0.79 g
same,inhibition in vivo at 50 mg/kg,MC-38 [13],50.9%
same,inhibition in vivo at 150 mg/kg,MC-38 [14],55.1%
same,inhibition in vivo at 50 mg/kg,MC-38 [15],30.8%
same,inhibition in vivo at 5 mg/kg,MC-38 [16],19.3%
same,Activity,MC-38 [17],Active
same,Activity,MC-38 [18],Active
same,half-life,[19],2.05 h
same,Tmax,[20],4.8 min
same,Cmax,[21],2820 ng/mL
same,AUC(0-t) at 24 h,[22],1150 ng·h/mL
same,half-life,[23],1.55 h
same,Cmax,[24],150 ng/mL
same,AUC(0-t) at 24 h,[25],444 ng·h/mL
same,Activity,[26],Non-Toxic
